Species on record: Rattus norvegicus
Test: Toxicity in CCI rat pain model assessed as side effects
Type: organism-based
Conditions: in vivo
Summary of the method: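 Rats with unilateral sciatic chronic constriction injury received a single intrathecal bolus via an implanted cannula 14 days after surgery, with morphine and vehicle as comparators. Compound-related behavioural observations were recorded alongside von Frey paw-withdrawal testing. Three animals per analogue.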

CC(C)C[C@@H]1NC(=O)[C@H](CCCCN)NC(=O)[C@H](Cc2ccc(O)cc2)NC(=O)CNC(=O)[C@@H]2CSSC[C@H](NC1=O)C(=O)N[C@@H](Cc1cnc[nH]1)C(=O)N1CC[C@H](O)[C@H]1C(=O)N[C@H](C(=O)O)CSSC[C@H](NC(=O)[C@@H](NC(=O)CNC(=O)[C@@H](N)CC(N)=O)C(C)C)C(=O)N2
Activity: Toxic

Reference: ChEMBL document CHEMBL1154792, “chi-Conopeptide pharmacophore development: toward a novel class of norepinephrine transporter inhibitor (Xen2174) for pain” (J Med Chem, 2009)
